The values below come from BindingDB's records for doi:10.1016/s0960-894x(02)00170-1 (Kingston University, 2002).

Molecules are shown by their SMILES.

As usually defined, the IC50 is the point on the concentration scale where inhibition reaches its midpoint. A lower IC50 goes with greater potency in that assay.

In this assay the target is T1, Steryl-sulfatase (Homo sapiens, UniProt P08842).
T1 sequence (P08842 whole entry): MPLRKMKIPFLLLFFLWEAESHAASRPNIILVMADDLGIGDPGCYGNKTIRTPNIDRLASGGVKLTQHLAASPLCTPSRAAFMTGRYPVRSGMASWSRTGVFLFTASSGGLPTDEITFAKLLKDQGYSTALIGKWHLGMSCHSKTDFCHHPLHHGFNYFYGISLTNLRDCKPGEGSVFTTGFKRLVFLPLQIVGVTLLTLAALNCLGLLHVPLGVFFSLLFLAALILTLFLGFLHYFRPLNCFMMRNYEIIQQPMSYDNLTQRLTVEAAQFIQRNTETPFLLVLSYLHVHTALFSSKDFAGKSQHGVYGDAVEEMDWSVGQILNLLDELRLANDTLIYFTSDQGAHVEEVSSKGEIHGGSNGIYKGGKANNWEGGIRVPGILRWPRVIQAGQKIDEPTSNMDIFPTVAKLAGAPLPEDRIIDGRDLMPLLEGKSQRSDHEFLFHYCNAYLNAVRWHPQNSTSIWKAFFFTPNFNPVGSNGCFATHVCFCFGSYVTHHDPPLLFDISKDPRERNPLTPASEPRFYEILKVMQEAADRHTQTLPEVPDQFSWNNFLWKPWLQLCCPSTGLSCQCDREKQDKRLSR
The experiment in a line: Compound was evaluated for its inhibitory activity against estrone sulfatase enzyme. The method in brief: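 They are added to tubes holding [3H]estrone sulfate (300,000 dpm) and inhibitor, which was dried from ethanol under nitrogen. Incubation runs 20 min at 37 °C and is quenched with toluene. Radioactivity in the toluene extract is counted. Triplicates are run alongside no-inhibitor controls and boiled-microsome blanks.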

For the compound `COC(=O)c1ccc(-c2ccc(OS(N)(=O)=O)cc2)cc1`, the half-inhibitory concentration (IC50) stood at 5.2 µM.

As to `CCCOC(=O)c1ccc(-c2ccc(OS(N)(=O)=O)cc2)cc1`, the half-maximal inhibitory concentration (IC50) stood at 3.5 µM.

The compound `CCCCOC(=O)c1ccc(-c2ccc(OS(N)(=O)=O)cc2)cc1` came in with an IC50 of 5.8 µM.

`CCOC(=O)c1ccc(-c2ccc(OS(N)(=O)=O)cc2)cc1` yielded a 50% inhibitory concentration (IC50) of 4.2 µM.

In turn, `N#Cc1ccc(-c2ccc(OS(N)(=O)=O)cc2)cc1` had a half-inhibitory concentration (IC50) of 6.7 µM. Against the preceding compound, the IC50 is about 1.6-fold higher.

Take `Cc1cc(=O)oc2cc(OS(N)(=O)=O)ccc12` [4-methyl-2-oxo-2H-chromen-7-yl sulfamate]: 10 µM corresponded to half-maximal inhibition (IC50).

As to `NS(=O)(=O)Oc1ccc(-c2ccccc2)cc1` [Sulfamic acid biphenyl-4-yl ester], half-maximal inhibition (IC50) required 76.1 µM.
